Source: PubChem
Rin1-Abl PPI inh: human Rin1-Abl interaction inhibition | inhibition, % at 7.35 µM | TR-FRET Rin1/Abl binding, biochemical | hit rate 0.4% among 360,000 | P00519+Q13671; in the data active = inhibition above about 5%, passing the limit was not always enough
GRK2 aptamer HTS: human GRK2 inhibition via aptamer displacement. inhibition of aptamer binding, % at 10 µM. bead flow cytometry, FAM-aptamer displacement from GRK2. AID 488847. P25098. hit rate 0.59% among 330,000;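 active = inhibition of aptamer binding above 40%, roughly 3 SD of noise, on plates passing a quality check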;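 note: median bead fluorescence of bound FAM aptamer so fluorescent compounds give negative values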
Target sequence (P25098 whole entry, looked up): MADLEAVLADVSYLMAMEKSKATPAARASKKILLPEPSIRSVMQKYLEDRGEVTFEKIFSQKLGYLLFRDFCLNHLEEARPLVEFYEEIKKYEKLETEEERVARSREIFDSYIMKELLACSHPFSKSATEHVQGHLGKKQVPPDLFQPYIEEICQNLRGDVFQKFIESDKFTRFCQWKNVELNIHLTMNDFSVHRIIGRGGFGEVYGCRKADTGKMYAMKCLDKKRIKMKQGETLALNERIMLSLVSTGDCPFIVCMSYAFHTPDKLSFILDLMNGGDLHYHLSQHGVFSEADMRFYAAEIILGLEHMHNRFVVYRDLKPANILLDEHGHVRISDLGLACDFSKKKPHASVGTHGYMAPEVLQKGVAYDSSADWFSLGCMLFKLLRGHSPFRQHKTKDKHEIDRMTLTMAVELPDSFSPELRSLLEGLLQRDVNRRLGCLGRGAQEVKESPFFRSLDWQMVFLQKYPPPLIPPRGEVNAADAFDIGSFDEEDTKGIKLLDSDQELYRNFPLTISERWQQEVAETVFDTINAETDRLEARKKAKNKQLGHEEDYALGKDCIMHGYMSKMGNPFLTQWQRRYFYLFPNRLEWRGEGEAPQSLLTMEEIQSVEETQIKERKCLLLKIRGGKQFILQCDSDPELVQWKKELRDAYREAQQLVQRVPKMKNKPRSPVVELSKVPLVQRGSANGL
Myeloid diff MLP: myeloid differentiation induction; ER-HoxA9 myeloid progenitors, lysozyme-GFP differentiation, flow cytometry; calls only at 10 µM; hit rate 1% among 360,000; AID 624256;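 active = normalized GFP-positive differentiation at or above the plate's own cutoff, the solvent-only control mean plus 3 SD; inconclusive = no clear call, values can overlap the other calls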;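 note: cells exposed to compound for four days before flow analysis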
T cell HTS: modulates CD8 T cell binding to vesicles. AID 2052. 2C CD8+ T cell-vesicle binding, flow cytometry; active compounds read low. hit rate 0.068% among 330,000. response (vesicle binding), % at 7 µM;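 active = response, share of CD8 T cells binding vesicles, and their 90th percentile fluorescence all below set limits, cut at about 80% in these data, passing the limit was not always enough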;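 note: values below 100% mean blocked vesicle binding to the CD8+ T cells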
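Benchmarks: naked versus QL9-loaded vesicles / Assay system: purified 2C TCR transgenic mouse naive CD8+ T cells / Technique: high-throughput flow cytometry with anti-B7-1 and anti-CD8 staining / Timing: Cell–vesicle co-incubation 1.5 h at 37 °C, staining 20 min on ice / Read-out: percent CD8+ FL2 mean versus row control / Probe or stimulus: QL9-loaded Drosophila micro-vesicles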
SKN-1 inh: blocks SKN-1 activity in C. elegans | C. elegans VP596 Pgst-4::GFP/RFP ratio, acrylamide-induced, 24 h | inhibition, % at 21.8 µM | hit rate 0.49% among 360,000 | AID 624304;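 active = interference check ratio from 0.5 to 1.5 plus GFP to RFP signal ratio inhibition reaching or exceeding a fixed threshold, cut at about 30% in these data, passing the limit was not always enough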
Rce1 inhib: blocks yeast Ras-converting enzyme | yeast membranes, quenched prenylated peptide cleavage fluorescence | calls only | hit rate 0.27% among 290,000 | AID 2563;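 active = fall in fluorescence gain of 50% or more versus controls, with final raw signal at or below 3038400; inconclusive = same 50% fall but final raw signal above 3038400; inactive = fall in fluorescence gain under 50%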;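 note: plate controls were neutral control wells for no effect and wells lacking membranes for full effect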
GRK2 inh confirm: human GRK2 inhibition confirmation, cherry pick 1; hit rate 4% among 2,000; bead-bound GRK2, FAM-aptamer displacement, flow cytometry; shares compounds with GRK2 aptamer HTS; aptamer displacement, % at 10 µM; AID 504451;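 active = aptamer displacement above 40%, near three times the noise of non-fluorescent compounds, on plates passing quality checks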;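 note: negative values mostly reflect intrinsic compound fluorescence rather than true enhancement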
Aptamer quench 1: fluorescent aptamer quenching in GRK2 counter-screen dose response; shares compounds with GRK2 aptamer HTS; Fluorescent RNA aptamer beads, flow cytometry; active compounds read high; fluorescence change (kMESF span), kMESF (concentration not given with the values); 110 tested, under 10 active; AID 504521;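 active = compounds whose bead fluorescence drops by more than 37 kMESF across the dose range, marking them as dye quenchers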
FAM quench CP1: quenches fluorescent RNA aptamer, GRK2 hit artifact; shares compounds with GRK2 aptamer HTS; Carboxyfluorescein RNA aptamer on beads, flow cytometry quenching; active compounds read low; fluorescence response (% of DMSO), % at 10 µM; 2,000 tested, under 10 active;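 active = compounds that quench the bead-bound fluorescent RNA probe, cutting fluorescence to under half of the solvent control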;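 note: counterscreen run without GRK2 so only probe quenching by compound is measured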
GRK2 confirm 2: confirmation of human GRK2 inhibitors binding RNA aptamer site; 360 tested, under 10 active; shares compounds with GRK2 aptamer HTS; bead-bound GRK2, FAM-aptamer displacement, flow cytometry; AID 504782; inhibition of aptamer binding, % at 10 µM;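 active = inhibition of aptamer binding above 40%, about triple the noise seen with nonglowing compounds, on plates passing quality control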;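 note: negative values mostly come from compounds that fluoresce themselves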
Aptamer quench3: counter-screen for GRK2 aptamer inhibitors: fluorescent aptamer quenchers | AID 504819 | shares compounds with GRK2 aptamer HTS | Streptavidin beads, FAM-RNA aptamer fluorescence quenching, flow cytometry | 25 tested, under 10 active | change in fluorescence (kMESF span), kMESF (test concentration not listed);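 active = compounds quenching the bead-bound labeled aptamer, with fluorescence dropping by more than 37 kMESF over the dose range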
FAM quench SP: quenches fluorescent RNA aptamer, GRK2 hit artifact; shares compounds with GRK2 aptamer HTS; carboxyfluorescein RNA aptamer beads, flow cytometry quenching; active compounds read low; fluorescence response vs DMSO, % at 10 µM; 360 tested, under 10 active;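 active = response vs DMSO under 50%, meaning signal dropped by over half, treated as fluorescence quencher; inconclusive = no clear call, values can overlap the other calls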;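 note: labelled aptamer on streptavidin beads without GRK2 as a quench counter-screen; 100% = bead fluorescence of DMSO wells and lower means quenching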
FAM quench DR: aptamer fluorescence quenching in GRK2 powder counter-screen | shares compounds with GRK2 aptamer HTS | Bead-bound FAM RNA aptamer fluorescence quenching, flow cytometry; active compounds read low | fluorescence ratio to DMSO, % at 11.1 µM | 35 tested, under 10 active | AID 588496;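 active = compounds that dim the fluorescent label, raw bead signal shifting by over 33 units between lowest and highest dose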
Numbers without * were called inactive; i = inactive; ? = inconclusive; · = not tested or not shown; + = active, no number. In the library only some 2.6% were active in any assay of this set; here they are far more common.

SMILES | Rin1-Abl PPI inh | GRK2 aptamer HTS | Myeloid diff MLP | T cell HTS | SKN-1 inh | Rce1 inhib | GRK2 inh confirm | FAM quench CP1 | others
Cc1c(/C=N/O)c2ccccn2c1C=O | 0.0 | 0.0 | i | 554.9 | -4.2 | i | · | ·
CSc1ccccc1-c1nnc(-c2ccc(Cl)cc2Cl)o1 | -0.1 | 0.0 | i | 353.3 | 1.0 | i | · | ·
CC1(C)NC(=O)N(CCCCOc2ccc(Cl)cc2C=O)C1=O | 0.7 | 2.0 | i | 247.7 | 3.9 | i | · | ·
CCN1CCN(c2ccc(S(=O)(=O)N3CCCCC3)cc2NC(=O)CC(C)c2ccccc2)CC1 (centres undefined) | 1.6 | 0.0 | i | 203.4 | -12.4 | i | · | ·
COCCOC(=O)C1=C(C)N=C2SCCC(=O)N2C1c1cccs1 (centres undefined) | -4.2 | 81.0* | i | 221.3 | -3.0 | i | -1.1 | 95.7
CCC(=O)N1CCCC(C)(C(=O)NS(=O)(=O)c2ccccc2Cl)C1 (centres undefined) | -1.5 | · | i | · | 14.1 | · | · | ·
O=C(CSc1ncn(-c2ccccc2)n1)N1CCc2ccccc21 | -2.8 | 0.0 | i | 134.9 | 5.8 | · | · | ·
O=C(CSc1oc(-c2cccs2)nc1S(=O)(=O)c1ccc(F)cc1)NCC1CCCO1 (centres undefined) | -0.6 | 42.0* | i | 900.8 | 1.4 | i | 2.4 | 102.1
CC[C@H](C)/C=C/C1=CC2=C(Cl)C(=O)[C@@]3(C)OC(=O)C(C(=O)[C@H](C)[C@@H](C)O)=C3C2=CO1 | 4.0 | 69.0* | i | 605.3 | 2.5 | i | 3.3 | 103.7
NCCCn1c(C(=O)c2cc(Cl)c(N)c(Cl)c2)c2ccc([N+](=O)[O-])cc2[n+]1[O-] | -3.1 | 0.0 | ? | 199.1 | -0.8 | i | · | ·
O=C(C[n+]1ccc(C(=O)NCc2ccccc2)cc1)c1ccc2c(c1)OCCO2 | 0.5 | 0.0 | i | 259.9 | -22.8 | i | · | ·
Cc1cc(C)n2nc(CC(=O)NNC(=O)COc3ccccc3)nc2n1 | -1.6 | 0.0 | i | 379.9 | 11.3 | i | · | ·
CC(=O)c1cccc(-n2c(CCC(=O)O)ccc2-c2ccc(C)cc2)c1 | -0.2 | 0.0 | i | 94.4 | 12.1 | i | · | ·
COc1ccccc1NC(=O)c1ccccc1C(=O)Nc1ccccc1OC | -1.8 | 54.0* | i | i | 7.9 | i | · | · | GRK2 confirm 2=-9.9;FAM quench SP=101.0
COc1cccc(NC(=O)C2(S(=O)(=O)c3ccc(Cl)cc3)CC2)c1 | 0.9 | 4.0 | i | 292.8 | 1.5 | i | · | · | GRK2 confirm 2=-14.3;FAM quench SP=101.0
Cc1ccccc1NC(=O)CCS(=O)(=O)c1ccc(Br)cc1 | 1.1 | 41.0* | i | 222.5 | 9.0 | i | 18.4 | 102.3 | Aptamer quench3=-6.9;FAM quench DR=97.0
O=C(O)c1cccc(-n2cccc2/C=C\[N+](=O)[O-])c1 | 2.4 | 18.0 | i | 435.9 | -6.7 | i | · | ·
COc1ccc(-n2c3nc4ccccc4nc3c3c(=N)oc(C)nc32)cc1 | -2.4 | 86.0* | i | 366.6 | 2.3 | i | · | · | GRK2 confirm 2=-0.9;FAM quench SP=100.0
Cc1ccc(N2CC(C(=O)Nc3cccc(C(=O)NC4CC4)c3)CC2=O)cc1 (centres undefined) | -1.2 | 6.0 | i | 398.6 | -9.9 | · | 5.6 | 97.9
CC1CCC(C(C)C)C(OC(=O)COC(=O)c2ccc(N)cc2)C1 (centres undefined) | 1.6 | 3.0 | i | 145.0 | 11.3 | i | · | ·
N#CC(C(=O)NCCc1ccccc1)c1nc2ccccc2nc1N1CCCCC1 (centres undefined) | 1.4 | 2.0 | i | 242.6 | -12.3 | i | · | ·
Cc1ccc2[nH]c(CNC(=O)C3CCCCC3)cc2c1 | -0.3 | 60.0* | i | 340.7 | 4.2 | i | 5.9 | 101.4
CSCCC(NS(=O)(=O)c1ccccc1F)C(=O)NCc1cccs1 (centres undefined) | 3.8 | 61.0* | i | 0.0 | -6.2 | · | 1.1 | 115.9
Cn1c(CCNC(=O)c2ccccc2)nc2cc(NC(=O)C3CCCCC3)ccc21 | 0.3 | 1.0 | i | 313.4 | 0.3 | i | -8.4 | 99.4
C=CCOc1ccc(C(c2c(C(=O)O)[nH]c3ccccc23)c2c(C(=O)O)[nH]c3ccccc23)cc1 | 1.8 | 79.0* | i | 224.2 | 2.6 | i | 1.3 | 117.2
SMILES | Rin1-Abl PPI inh | GRK2 aptamer HTS | Myeloid diff MLP | T cell HTS | SKN-1 inh | Rce1 inhib | GRK2 inh confirm | FAM quench CP1 | others
CN(C)CCCN(C(=O)c1ccc(S(=O)(=O)N2CCCCC2)cc1)c1nc2cc3c(cc2s1)OCO3 | 1.7 | 15.0 | i | 335.9 | -7.1 | i | -13.7 | 101.4
CCOc1ccc(NC(=O)Nc2ccc(Br)cn2)cc1 | 0.6 | 0.0 | i | 351.7 | 19.3 | · | · | ·
CC(Oc1ccccc1)c1ccnn1S(C)(=O)=O (centres undefined) | 3.2 | 38.0 | i | 323.6 | -2.3 | i | 0.8 | 97.9
CCC(CO)[n+]1c(C)cc(/C=C2\Sc3ccccc3N2Cc2ccccc2)cc1C (centres undefined) | -1.5 | 71.0* | + | i | 3.0 | · | 29.8 | 137.9
O=C(O)CCn1cc(-c2ccc(F)cc2)nc1-c1ccncc1 | 0.6 | 40.0 | i | 140.4 | 23.6 | · | 0.9 | 98.1
CS/C(=C/[N+](=O)[O-])Nc1cccc2c1C(C)CC2(C)C (centres undefined) | 2.6 | 0.0 | i | 205.3 | -6.0 | · | · | ·
